Kir21 inh – inhibitors of mouse Kir2.1 inward-rectifier potassium channel; B-score at 10 µM; HEK293-Kir2.1, FluxOR thallium flux fluorescence; hits give low values; 310,000 compounds, 0.85% hits; Inward rectifier potassium channel 2 (Mus musculus), P35561;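 active = fluorescence ratio B-score at or below minus 3 SD of library scores, with starting-brightness B-score within 2 SD, cut at about -4.2 in these data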;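 note: channel flux triggered by added potassium and thallium sulfate stimulus; B-score of peak minus minimum fluorescence over baseline after thallium stimulus; more negative B-score means stronger Kir2.1 block with less thallium influx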
Target sequence (P35561 whole entry, looked up): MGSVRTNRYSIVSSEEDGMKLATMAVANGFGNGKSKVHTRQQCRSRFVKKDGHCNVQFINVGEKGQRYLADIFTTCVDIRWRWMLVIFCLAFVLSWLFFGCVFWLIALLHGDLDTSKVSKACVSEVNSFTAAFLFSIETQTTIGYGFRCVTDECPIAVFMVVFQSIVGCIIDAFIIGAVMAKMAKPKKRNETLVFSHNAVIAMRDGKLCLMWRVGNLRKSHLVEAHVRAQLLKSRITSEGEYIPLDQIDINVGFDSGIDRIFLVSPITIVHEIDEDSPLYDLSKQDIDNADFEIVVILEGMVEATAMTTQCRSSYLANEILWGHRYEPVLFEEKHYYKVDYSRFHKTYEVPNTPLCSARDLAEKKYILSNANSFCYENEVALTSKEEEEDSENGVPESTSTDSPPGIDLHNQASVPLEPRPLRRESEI
TRPC4 inh – inhibitors of mouse TRPC4 channel, primary screen, Fluo4 calcium, HEK293 TRPC4beta/mu-opioid cells | Short transient receptor potential channel 4 (Mus musculus), Q9QUQ5 | DAMGO-evoked Fluo4 calcium flux; hits give low values | B-score at 10 µM | 300,000 compounds, 0.39% hits | AID 2247, 2010;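 active = B-score over 3 SD under the library average, no early fluorescence shift, positive overall ratio signal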
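Assay system: HEK293 cells with stable TRPC4beta plus mu-opioid receptor expression. Dosing: single dose. Measured by: Fluo4 Ca2+ flux fluorescence. Also added: DAMGO in two steps, submaximal then maximal. Read-out: B score from integrated Fluo4 fluorescence ratio.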
TRPC4 act – activators of mouse TRPC4 channel, primary screen, Fluo4 calcium, HEK293 TRPC4beta/mu-opioid cells | 310,000 compounds, 0.49% hits | Short transient receptor potential channel 4 (Mus musculus), Q9QUQ5 | AID 2237, 2010 | Fluo4 calcium fluorescence; hits give high values | B-score at 10 µM;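 active = B-score above 5 SD of library B-scores, and initial fluorescence ratio not above library mean plus 5 SD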;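 note: positive B-score marks a calcium rise read as TRPC4 activation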
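Assay system: HEK293 stable line with TRPC4beta plus mu-opioid receptor; schedule: 45 min room-temperature Fluo4 loading, 110 s read; technique: kinetic Fluo4 calcium fluorescence; evaluation: integrated baseline-normalised fluorescence ratio, converted to per-well B score; controls: buffer (low) and maximal DAMGO (high)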
TRPC4 PAM – positive allosteric modulators of TRPC4, primary screen, cell-based, mouse TRPC4beta, HEK293 mu-opioid, Fluo-4 calcium; B-score at 10 µM; DAMGO EC20, Fluo-4 Ca2+ flux; hits give high values; 310,000 compounds, 0.42% hits; Short transient receptor potential channel 4 (Mus musculus), Q9QUQ5; AID 2227, 2009;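 active = B-score of calcium response area above 5 SD of library B-scores, with initial fluorescence ratio within 5 SD of library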
TRPC6 act – mouse TRPC6 channel activators, primary screen, cell-based, HEK293, membrane potential dye; 310,000 compounds, 0.13% hits; B-score at 10 µM; HEK293-TRPC6 membrane potential dye fluorescence; hits give high values; AID 2550, 2010;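 active = B-score of the integrated fluorescence ratio above library mean plus 3 SD, and starting fluorescence ratio within library mean plus 5 SD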;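 note: higher score means more depolarization so channel activation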
TRPC6 inh – mouse TRPC6 channel inhibitors, primary screen, cell-based, HEK293, membrane potential dye; Short transient receptor potential channel 6 (Mus musculus), Q61143; ACh-evoked depolarization; hits give low values; B-score at 10 µM; 310,000 compounds, 1.1% hits;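 active = B-score under library mean minus 3 SD, initial fluorescence not abnormally high, positive integrated signal ratio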;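 note: B-score derived from integrated fluorescence ratio over the kinetic read; more negative B-score means stronger inhibition of depolarization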
TRPC4 spec 2 – second selectivity test of TRPC6 inhibitors: effect on mouse TRPC4. HEK293 TRPC4/MOR, membrane potential dye fluorescence; channel activated by saturating DAMGO dose. shares compounds with TRPC6 inh. inhibition, % at 10 µM. AID 2776. 920 compounds, 42% hits;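 active = compounds whose fluorescence signal differed from control wells by over 3 SD, either direction, in both duplicate plates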
TRPC4 spec – mouse TRPC4 modulation by TRPC6 hits, confirmation, selectivity assay for TRPC6 inhibitor project, cell-based, HEK293 TRPC4/mu-opioid, membrane potential dye. shares compounds with TRPC6 inh. 920 compounds, 61% hits. activity change, negative = inhibition, % at 10 µM. membrane potential fluorescence;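 active = rise or fall in signal beyond 3 SD of buffer-only wells in both replicate plates, either sign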;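 note: integrated kinetic ratio of fluorescence range over baseline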
HEK293 MPD ctr 2-1 – nonspecific membrane potential effects, parental HEK293, confirmation, counter-screen for TRPC6 inhibitor project, cell-based, second counter screen. signal change vs control, % at 10 µM. AID 2779, 2010. shares compounds with TRPC6 inh. 920 compounds, 31% hits. parental HEK293 membrane potential dye fluorescence; maximal acetylcholine challenge after compound addition;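 active = membrane potential signal moving either way by over 3 SD of the maximum-effect control, in both duplicate plates, meaning non-specific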
HEK293 MPD ctr-1 – membrane potential modulation in parental HEK293, confirmation, counter-screen for TRPC6 inhibitor project, cell-based; shares compounds with TRPC6 inh; parental HEK293 membrane potential dye fluorescence; membrane potential signal change, % at 10 µM; 920 compounds, 60% hits; AID 2780, 2010;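 active = membrane potential signal shifting up or down by more than 3 SD of buffer-only wells, on both duplicate plates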
HEK293 MPD ctr-2 – parental HEK293 membrane potential modulation, confirmation, counter-screen for TRPC6 modulator project, cell-based. shares compounds with TRPC6 inh. membrane potential dye fluorescence. membrane potential signal change, % at 10 µM. 2,400 compounds, 51% hits;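 active = membrane potential signal moves up or down beyond 5 SD from buffer-only wells, on both duplicate plates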
HEK293 MPD ctr 2-2 – parental HEK293 nonspecific activity of TRPC6 modulators, second screen. shares compounds with TRPC6 inh. membrane potential dye fluorescence; after compound, maximal acetylcholine stimulation. inhibition, % at 10 µM. 2,400 compounds, 14% hits;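 active = membrane potential signal drops by more than 5 SD from the mean control signal, in both duplicate plates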
TRPC4/MOR mod – TRPC4 modulation by TRPC6 hit compounds, confirmation, selectivity assay for TRPC6 modulator project, cell-based, HEK293 TRPC4/mu-opioid, membrane potential dye, mouse. membrane potential fluorescence. percent change from control (negative = decrease, positive = increase), % at 10 µM. shares compounds with TRPC6 inh. AID 488927, 2010. 2,400 compounds, 69% hits;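 active = membrane potential signal moved up or down beyond 5 SD of buffer control wells, in both duplicate plates, actives on both sides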
TRPC4/MOR inh 2 – second check of whether TRPC6 modulators also affect mouse TRPC4; shares compounds with TRPC6 inh; HEK293 TRPC4/mu-opioid, membrane potential dye fluorescence; stimulated with maximal-effect DAMGO; inhibition, % at 10 µM; 2,400 compounds, 55% hits; AID 488928;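 active = drop in membrane potential signal beyond 5 SD of the control wells in both duplicate plates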;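 note: TRPC4 counter screen for TRPC6 hits run under conditions tuned for TRPC6 not TRPC4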
TRPC6 inh conf – mouse TRPC6 channel inhibitors, confirmation, HEK293 cells, membrane potential dye, duplicate | shares compounds with TRPC6 inh | ACh-evoked depolarization | inhibition, % at 10 µM | 3,300 compounds, 43% hits | AID 488960, 2010;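 active = fluorescence ratio falls more than 5 SD below the full-stimulation control mean, in both duplicate runs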;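 note: integrated fluorescence ratio of peak minus minimum over baseline after agonist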
TRPC6 act conf – mouse TRPC6 channel activators, confirmation, HEK293 cells, membrane potential dye, duplicate; shares compounds with TRPC6 inh; HEK293-TRPC6 membrane potential dye fluorescence, FDSS; activation, % at 10 µM; 2,800 compounds, 11% hits; AID 488961, 2010;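 active = ratio signal rise beyond 5 SD above unstimulated control wells' mean, seen in both duplicate runs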
A number is an active result; . = inactive; / = not tested or not shown. Hits are enriched below; roughly 2.9% of the tested compounds scored in any of these assays.

SMILES	Kir21 inh	TRPC4 inh	TRPC4 act	TRPC4 PAM	TRPC6 act	TRPC6 inh	HEK293 MPD ctr-2	HEK293 MPD ctr 2-2	TRPC4/MOR mod	TRPC4/MOR inh 2	TRPC6 inh conf	TRPC6 act conf	others
CC(C)OCCCNC(=O)c1ccc(NC(=O)C2=CSCCO2)cc1	.	.	.	.	.	.	/	/	/	/	/	/
CCc1cc(=O)oc2c(C)c(OCC(=O)NC3CC(C)(C)NC(C)(C)C3)ccc12	.	.	.	.	.	-5.72	-150.0%	.	-31.0%	36.5%	38.0%	.
C=CCc1c(C)c(C#N)c2nc3ccccc3n2c1NCCN(C)C	.	.	.	.	.	-5.4	-116%	.	-24%	52%	54%	.
O=C(c1cccs1)N1CCCC(c2nc3c(nnn3Cc3ccc(F)cc3)c(=O)[nH]2)C1 (stereo unspecified)	.	.	.	.	.	-7.53	/	/	/	/	.	.	TRPC4 spec 2=.;TRPC4 spec=.;HEK293 MPD ctr 2-1=.;HEK293 MPD ctr-1=.
CCN(CC)CCN1C(=O)C2C(C(=O)Nc3cccc(C)c3)C3C=CC2(O3)C1C(=O)NC1CCCC(C)C1C (stereo unspecified)	.	.	.	.	.	.	/	/	/	/	/	/
CC(C(=O)N(C)C1CCCCC1)N1CCC(C(N)=O)CC1 (stereo unspecified)	.	.	.	.	.	.	/	/	/	/	/	/
Cc1ccc(-c2n[nH]c(=S)n2Cc2ccccc2)cc1	.	.	.	.	.	-5	.	.	.	.	.	.
COc1cccc(C2CC(C(F)(F)F)n3ncc(C(=O)NCC4CCCO4)c3N2)c1 (stereo unspecified)	.	.	.	.	.	-5.64	.	.	.	.	.	.
CC1Cc2ccccc2N1C(=O)c1ccc(N2CCCCC2)c([N+](=O)[O-])c1 (stereo unspecified)	.	.	.	.	.	-5.8	.	.	.	.	.	.
Cc1cccn2c(CNC3CCCc4ccccc43)c(C(=O)N3CCCCC3)nc12 (stereo unspecified)	.	.	.	.	.	-8	420%	75%	92%	55%	74%	/
CN1CCc2c1nc1ccccc1c2NC(=O)CN1CCCC1	.	.	.	.	.	-6.5	-278%	.	-46%	46%	.	.
CC(/C=N/n1c(-c2n[nH]c3c2CCC3)n[nH]c1=S)=C\c1ccco1	.	.	.	.	.	-8.4	/	/	/	/	70%	.	TRPC4 spec 2=.;TRPC4 spec=.;HEK293 MPD ctr 2-1=-11%;HEK293 MPD ctr-1=.
COc1cn(-c2ccccc2)nc1C(=O)NCc1ccccc1	.	.	.	.	.	.	/	/	/	/	/	/
CCOCCCn1c(=NC(=O)c2cccnc2)c(C(=O)OCC)cc2c(=O)n3ccccc3nc21	.	.	.	.	.	.	/	/	/	/	/	/
O=[N+]([O-])c1ccc(OCCCCN2CCc3ccccc3C2)cc1	.	.	.	.	.	-8.4	/	/	/	/	.	.	TRPC4 spec 2=44%;TRPC4 spec=.;HEK293 MPD ctr 2-1=.;HEK293 MPD ctr-1=.
CC(=O)c1cnn(-c2c(Cl)cc(Cl)cc2Cl)c1C	.	.	.	.	.	.	/	/	/	/	/	/
CCOC(=O)C1(CCOc2ccccc2)CCN(Cc2ccc(O)c(Cl)c2)CC1	.	.	.	.	.	.	/	/	/	/	/	/
CN(C)c1ccc(/C=C2\SC(N3CCCCC3)=NC2=O)cc1	.	.	.	.	.	-5.3	396%	.	34%	.	.	/
CCOC(=O)c1cc(NC(=O)Nc2nccs2)c(C)nc1C	.	.	.	.	.	.	/	/	/	/	/	/
Cc1nnc(SC/C=C/c2ccccc2)n(N)c1=O	.	.	.	.	.	.	/	/	/	/	/	/
CCN(CC)CCC(=O)Nc1cccc2c1C(=O)c1ccccc1C2=O	.	.	.	.	.	-6.4	.	.	-30%	46%	52%	.
Cc1[nH][nH]c(=O)c1C(c1ccc(-c2cccc(C(=O)O)c2)o1)c1c(C)[nH][nH]c1=O	.	.	.	.	.	.	/	/	/	/	/	/
CC(=O)C1=C(O)C(=O)N(C)C1c1ccccc1[N+](=O)[O-] (stereo unspecified)	.	.	.	.	.	.	/	/	/	/	/	/
CC(C)(C)OC(=O)N[C@@H](Cc1ccccc1)C(=O)NCC1CCC(C(=O)N[C@@H](CC(=O)O)C(=O)O)CC1 (stereo partly specified)	.	.	.	.	.	.	/	/	/	/	/	/
Cc1cccn2c(=O)c3cc(C#N)c(=N)n(CCCN4CCOCC4)c3nc12	.	.	.	.	.	-8.6	-84%	118%	-26%	68%	57%	.
Cc1cc(C)nc(/N=C(\N)Nc2ccc(F)c([N+](=O)[O-])c2)n1	.	.	.	.	.	-6.43	-185.0%	.	-25.0%	31.5%	.	.

High-throughput results: PubChem, Johns Hopkins Ion Channel Center
